Experimental findings from ChEMBL document CHEMBL4334488 (J Med Chem, 2019) are described below.

For data set [1], the target named is T1, Histamine H3 receptor (Homo sapiens, UniProt Q9Y5N1). Briefly: Displacement of 3 nM [3H]Nalpha-methylhistamine from human H3R expressed in Sf9 cell membranes co-expressing Gia2 and beta1gamma2 by competition binding assay. In outline: (§1)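 Competition binding on Sf9 membranes in 100 μL with 0.2% BSA. Membrane protein: 5−25 μg (H4R), 24−35 μg (H3R), 15 μg (H2R), 23 μg (H1R). Normalized total binding was plotted against log competitor. Two to four independent experiments, each in triplicate.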

Data set [2] concerns the target T2, Histamine H4 receptor (Mus musculus, UniProt Q91ZY2).
T2 sequence (Q91ZY2 whole entry): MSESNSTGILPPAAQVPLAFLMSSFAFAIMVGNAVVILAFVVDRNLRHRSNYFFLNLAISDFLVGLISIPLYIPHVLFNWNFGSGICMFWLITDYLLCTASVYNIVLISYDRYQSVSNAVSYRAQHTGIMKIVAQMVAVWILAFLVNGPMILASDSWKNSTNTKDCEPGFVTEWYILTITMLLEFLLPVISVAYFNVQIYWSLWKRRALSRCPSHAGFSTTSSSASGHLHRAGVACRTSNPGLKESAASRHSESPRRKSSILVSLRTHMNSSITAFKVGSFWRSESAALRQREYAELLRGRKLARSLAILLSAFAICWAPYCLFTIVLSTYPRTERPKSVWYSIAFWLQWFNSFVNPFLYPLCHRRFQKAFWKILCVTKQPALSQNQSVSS
As to the kind of experiment: Agonist activity at mouse H4R by [35S]-GTPgammaS-binding assay. Format: functional. (Binding of GTPγS marks nucleotide exchange on a G protein.)

Data set [3] has as its target T3, Histamine H4 receptor (Homo sapiens, UniProt Q9H3N8). Briefly: Agonist activity at human H4R by [35S]-GTPgammaS-binding assay. Type of data set: functional.
Data set [4] is described as follows: Chemical stability in PBS buffer at pH 7.4 at 200 uM at 23 degC measured over 24 hrs by RP-HPLC analysis. Type of data set: physicochemical. The following applies: pH 7.4, 24 h. The method in brief:
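Compounds diluted to 200 μM in PBS pH 7.4 from a 10 mM DMSO stock, incubated at 23 °C for 24 h, and analysed by RP-HPLC with detection at 220 nm.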

Data set [5] addresses Histamine H1 receptor (Homo sapiens, UniProt P35367). Briefly: Displacement of 5 nM [3H-pyrilamine from human H1R expressed in Sf9 cell membranes co-expressing RGS4 by competition binding assay. The method in brief: as §1
The species entered for data set [6] is Homo sapiens. Briefly: Selectivity index, ratio of Ki for [3H]UR-DE257 from human H2R expressed in Sf9 cell membranes co-expressing GsalphaS by competition binding assay to Ki for displacement of 40 nM [3H]-histamine from human H4R expressed in Sf9 cell membranes co-expressing Gia2 and beta1gamma2 by competition binding assay.
The target in data set [7] is Histamine H2 receptor (Homo sapiens, UniProt P25021). As to the kind of experiment: Displacement of 20 nM [3H]UR-DE257 from human H2R expressed in Sf9 cell membranes co-expressing GsalphaS by competition binding assay. In outline: as §1
The species named for data set [8] is Homo sapiens. As to the kind of experiment: Selectivity index, ratio of Ki for displacement of 2 nM [3H]UR-PI294 from human H3R expressed in Sf9 cell membranes co-expressing Gia2 and beta1gamma2 by competition binding assay to Ki for displacement of 40 nM [3H]-histamine from human H4R expressed in Sf9 cell membranes co-expressing Gia2 and beta1gamma2 by competition binding assay.

Data set [9] addresses T1, Histamine H3 receptor. As to the kind of experiment: Displacement of 2 nM [3H]UR-PI294 from human H3R expressed in Sf9 cell membranes co-expressing Gia2 and beta1gamma2 by competition binding assay. In outline:
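Competition binding on Sf9 membranes in 100 μL with 0.2% BSA. Membrane protein: 5−25 μg (H4R), 24−35 μg (H3R), 15 μg (H2R), 23 μg (H1R). […] Normalized total binding was plotted against log competitor. Two to four independent experiments, each in triplicate.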

Data set [10] has as its target T3, Histamine H4 receptor. As to the kind of experiment: Displacement of 40 nM [3H]-histamine from human H4R expressed in Sf9 cell membranes co-expressing Gia2 and beta1gamma2 by competition binding assay. The method in brief: as §1
Data set [11] is described as follows: Chemical stability in EtOH/H2O (70:30) at -20 degC measured over 11 months. Type of data set: physicochemical. The following applies: 8035.5 h. In outline:
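Radioligand stored in EtOH/H2O 70:30 at −20 °C. Radiochemical purity was checked by HPLC with UV and radiometric detection after spiking with the unlabeled compound, 4 days after synthesis and again after 11 months.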

For data set [12], the target named is T3, Histamine H4 receptor.
Data set [13] deals with Histamine H4 receptor (Rattus norvegicus) (UniProt Q91ZY1).
The target in data set [14] is T4, Histamine H4 receptor (Mus musculus) (UniProt Q91ZY2).
T4 sequence (whole entry): T2 sequence (Q91ZY2 whole entry)

Data set [15] has as its target T3, Histamine H4 receptor. Briefly: Binding affinity to human H4R.

Chain of Histamine H1 receptor (P35367 whole entry, looked up): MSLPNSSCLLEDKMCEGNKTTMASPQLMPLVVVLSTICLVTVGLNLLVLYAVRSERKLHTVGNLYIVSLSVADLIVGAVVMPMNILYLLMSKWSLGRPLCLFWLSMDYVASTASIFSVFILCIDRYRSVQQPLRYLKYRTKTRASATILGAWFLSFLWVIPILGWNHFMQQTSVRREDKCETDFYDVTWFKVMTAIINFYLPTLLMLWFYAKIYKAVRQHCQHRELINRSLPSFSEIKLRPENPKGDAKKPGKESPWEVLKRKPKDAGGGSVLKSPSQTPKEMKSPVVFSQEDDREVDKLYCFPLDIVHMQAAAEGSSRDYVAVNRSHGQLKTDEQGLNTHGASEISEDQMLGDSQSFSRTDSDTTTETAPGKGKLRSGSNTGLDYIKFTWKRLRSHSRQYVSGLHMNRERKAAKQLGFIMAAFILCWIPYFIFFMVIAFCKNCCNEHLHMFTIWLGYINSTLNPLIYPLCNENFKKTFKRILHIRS
T3 sequence (Q9H3N8 whole entry): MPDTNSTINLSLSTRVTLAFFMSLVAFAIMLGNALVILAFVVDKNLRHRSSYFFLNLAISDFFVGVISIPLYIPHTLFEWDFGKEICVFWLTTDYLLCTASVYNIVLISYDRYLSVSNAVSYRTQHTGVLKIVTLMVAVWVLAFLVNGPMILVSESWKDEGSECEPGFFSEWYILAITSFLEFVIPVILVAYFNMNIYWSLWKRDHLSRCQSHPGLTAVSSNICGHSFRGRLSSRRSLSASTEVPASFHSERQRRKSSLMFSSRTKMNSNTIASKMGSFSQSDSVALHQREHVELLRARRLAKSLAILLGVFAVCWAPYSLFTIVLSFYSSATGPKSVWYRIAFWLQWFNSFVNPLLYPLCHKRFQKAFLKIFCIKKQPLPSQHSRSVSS
T1 sequence (Q9Y5N1 whole entry): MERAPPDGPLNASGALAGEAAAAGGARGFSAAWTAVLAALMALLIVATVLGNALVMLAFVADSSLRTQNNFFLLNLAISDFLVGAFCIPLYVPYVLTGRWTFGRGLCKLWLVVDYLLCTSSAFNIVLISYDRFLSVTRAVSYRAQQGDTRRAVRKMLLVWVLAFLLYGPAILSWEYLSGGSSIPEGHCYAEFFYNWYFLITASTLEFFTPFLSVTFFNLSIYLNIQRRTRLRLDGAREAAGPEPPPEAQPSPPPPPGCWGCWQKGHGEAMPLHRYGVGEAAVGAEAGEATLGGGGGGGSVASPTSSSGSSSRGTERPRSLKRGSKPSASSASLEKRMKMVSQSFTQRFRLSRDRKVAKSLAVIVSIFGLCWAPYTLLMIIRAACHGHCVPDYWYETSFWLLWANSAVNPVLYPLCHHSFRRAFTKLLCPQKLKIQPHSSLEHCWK
Chain of Histamine H4 receptor (Rattus norvegicus) (Q91ZY1 whole entry): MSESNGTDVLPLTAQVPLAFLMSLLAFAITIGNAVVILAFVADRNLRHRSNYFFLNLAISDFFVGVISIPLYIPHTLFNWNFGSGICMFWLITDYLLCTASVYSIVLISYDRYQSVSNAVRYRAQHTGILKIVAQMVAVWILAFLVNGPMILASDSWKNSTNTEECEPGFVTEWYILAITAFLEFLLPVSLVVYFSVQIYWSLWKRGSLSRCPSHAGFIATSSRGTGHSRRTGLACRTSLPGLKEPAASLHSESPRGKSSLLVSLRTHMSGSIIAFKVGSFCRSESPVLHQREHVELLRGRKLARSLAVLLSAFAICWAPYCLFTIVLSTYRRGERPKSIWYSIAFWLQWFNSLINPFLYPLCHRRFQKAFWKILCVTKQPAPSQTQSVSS
Chain of Histamine H2 receptor (P25021 whole entry): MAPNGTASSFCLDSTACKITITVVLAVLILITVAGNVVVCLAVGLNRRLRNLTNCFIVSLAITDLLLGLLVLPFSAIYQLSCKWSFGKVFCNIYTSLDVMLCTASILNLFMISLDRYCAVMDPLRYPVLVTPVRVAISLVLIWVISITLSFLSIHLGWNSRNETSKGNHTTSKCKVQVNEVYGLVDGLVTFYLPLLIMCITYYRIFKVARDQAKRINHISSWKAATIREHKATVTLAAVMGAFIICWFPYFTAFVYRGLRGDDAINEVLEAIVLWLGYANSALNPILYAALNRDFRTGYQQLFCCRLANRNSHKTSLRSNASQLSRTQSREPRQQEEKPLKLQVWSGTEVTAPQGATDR

In general, Ki refers to a measure of affinity in units of concentration, obtained from inhibition or displacement. Low readings indicate a stronger hold on the target, high ones a looser hold on the target. `CC(C)(C)CNc1nccc(N2CCNCC2)n1` showed a Ki in data set [1] of more than 10000 nM.
Usually EC50 stands for the concentration giving half of the maximal effect. High values mean a need for much substance, low ones an effect from little substance. As to `NC(=NCc1ccc(Cl)cc1)SCCCc1cnc[nH]1` [CLOBENPROPIT], the values for the EC50 in [2] and in data set [3] were 851 nM and 22.4 nM, respectively.
Regarding `CC(C)(C)CNc1nccc(N2CC[C@@H](NC(=N)N)C2)n1.O=C(O)C(F)(F)F.O=C(O)C(F)(F)F`, the Ki in [1] was 1120 nM; in [5] it was more than 10000 nM. Also, the Stability entry in [4] is on record as “Stable”.
`CC(C)(C)CNc1nccc(NC2CCNCC2)n1`: the inhibitory constant (Ki) in [1] is 3470 nM; in data set [7], more than 10000 nM; in data set [9], 3470 nM; in data set [10], 1910 nM; in data set [5] it was more than 10000 nM. In addition, the Ratio Ki is more than 4.7 in [6] and 1.6 in data set [8].
On to `CC(C)(C)CNc1nccc(N2CCCN(C(=N)N)CC2)n1`, for which the Ki in data set [1] was more than 10000 nM.
Turning to `O=C(O)C(F)(F)F.O=C(O)C(F)(F)F.[3H]C([3H])([3H])N(C)[C@@H]1CCN(c2ccnc(NCC(C)(C)C)n2)C1`, the Stability result in data set [11] was “Stable”.
For the molecule `CN(C)[C@@H]1CCN(c2ccnc(NCC(C)(C)C)n2)C1.O=C(O)C(F)(F)F.O=C(O)C(F)(F)F`, the Stability result in [4] is on record as “Stable”. The molecule also had a Ki in data set [5] of more than 10000 nM.
Molecule `CC(C)(C)CNc1nccc(N2CC[C@@H](N)C2)n1` had a Ki in data set [1] of 13.8 nM.
Still for that read-out and setting: under `CN1CCN(c2ccnc(NCC(C)(C)C)n2)CC1` stands 5500 nM; under `CC(C)(C)CNc1nccc(N2CCN(CCN)CC2)n1`, more than 10000 nM.
`CC(C)(C)CNc1nccc(NCCCc2c[nH]cn2)n1`: the affinity in [9] corresponds to a Ki of 9.33 nM.
A word on the pKb: it is −log10 of the Kb, conventionally taken in molar units. For the molecule `S=C(NC1CCCCC1)N1CCC(c2cnc[nH]2)CC1`, the pKb was 6.83 in data set [12], 6.44 in data set [13] and 7.12 in data set [14].
In data set [1], `CC(C)(C)CNc1nccc(N2CCc3nc[nH]c3C2)n1.O=C(O)C(F)(F)F.O=C(O)C(F)(F)F` had an inhibition constant Ki of 3.31 nM. The Stability result in data set [4] was “Stable”.
As for `CC(C)(C)CNc1nccc(NCCN)n1`, the Ki in data set [1] is 692 nM; in [5], more than 1000 nM.
In [9], `CC(C)(C)CNc1nccc(N2CCCNCC2)n1` showed an inhibitory constant (Ki) of 537 nM.
With `NC(=NCCc1ccc(I)cc1)SCCCc1cnc[nH]1` [IODOPHENPROPIT], the affinity in data set [15], expressed as Ki, was 12.6 nM.
`CN[C@@H]1CCN(c2ccnc(NCC(C)(C)C)n2)C1`: the Ki in data set [1] and in data set [9] was 27.5 nM in each case.
For `CCC(=O)N[C@@H]1CCN(c2ccnc(NCC(C)(C)C)n2)C1`, the inhibitory constant (Ki) in [1] and in data set [9] was 3020 nM throughout.
Regarding `CC(C)(C)CNc1nccc(NCCc2c[nH]cn2)n1`, the inhibition constant Ki in data set [9] is 9.55 nM; in [10], 204 nM.
For the molecule `CC(C)(C)CNc1nccc(NCCCN)n1`, the results for the Ki in [1], in data set [9] and in data set [5] were 5620 nM, 5620 nM and more than 10000 nM, respectively.
In the case of `Cc1[nH]cnc1CSCCNc1ccnc(NCC(C)(C)C)n1`, the inhibition constant (Ki) in data set [1] is more than 10000 nM; in data set [5] it was more than 1000 nM.
`N=C(NCc1ccc(Cl)cc1)SCCCc1c[nH]cn1` registered a negative-log Kb (pKb) in data set [13] of 6.28.
As for `CN1CCCN(c2ccnc(NCC(C)(C)C)n2)CC1.O=C(O)C(F)(F)F.O=C(O)C(F)(F)F`, the inhibition constant Ki in data set [1] was 2400 nM; in data set [5], more than 10000 nM. Further, the Stability entry in data set [4] is “Stable”.
In the case of `CC(C)(C)CNc1nccc(NC2CCNC2)n1` (stereo not given), the inhibition constant Ki in data set [1] was 204 nM; in data set [9], 204 nM; in data set [5] it was more than 10000 nM.
Consider `CC(C)(C)CNc1nccc(N2CCN(C(=N)N)CC2)n1`, for which the Ki in data set [1] is 6030 nM; in data set [5], more than 1000 nM.
